Data: ChEMBL document CHEMBL1154565, “Cytotoxic constituents of the roots of Ekmanianthe longiflora” (2000)
In brackets after ≈: the same amount, converted by molar mass. Activity calls are given as the source filed them. No cut-off for these calls is given here.

How the values were obtained:
[1] = (§1) Cytotoxicity against human multidrug resistant KB-V cells in presence of vinblastine; format: functional; conditions: KBV, read-out: ED50 (the source's name)
[2] = (§2) Cytotoxicity against human multidrug resistant KB-V cells; format: functional; conditions: KBV, read-out: ED50 (the source's name)
[3] = (§3) Cytotoxicity against human BC1 cells; format: functional; conditions: read-out: ED50 (the source's name)
SW626 = assay: Cytotoxicity against human SW626 cells; format: functional; conditions: for EC50: read-out: ED50 (the source's name)
M109 (Mus musculus) = assay: Cytotoxicity against mouse M109 cells; conditions: for EC50: read-out: ED50 (the source's name)
Col2 = assay: Cytotoxicity against human Col2 cells; format: functional; conditions: for EC50: read-out: ED50 (the source's name)
KB = assay: Cytotoxicity against human KB cells; format: functional; conditions: for EC50: read-out: ED50 (the source's name)
[4] = (§4) Cytotoxicity against human […] cells; format: functional; conditions: read-out: ED50 (the source's name)
SK-N-SH = assay: Cytotoxicity against human SK-N-SH cells; format: functional; conditions: for EC50: read-out: ED50 (the source's name)
LNCaP = assay: Cytotoxicity against human LNCaP cells; format: functional; conditions: for EC50: read-out: ED50 (the source's name)
KB-V [5] = assay: as §1; format: functional
KB-V [6] = assay: as §2; format: functional
BC1 = assay: as §3; format: functional
Lo1 = assay: as §4; format: functional
P388 = assay: Antitumor activity against mouse P388 leukemia system at 72 mg/kg, ip relative to control; format: functional; conditions: route intraperitoneal
In short: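 Six female CDF1 mice per group received 10^6 P-388 cells i.p. in 0.5 mL RPMI medium. Starting one day later, test compound was given i.p. daily for 5 days, with doses of 8, 24 and 72 mg/kg/injection. Read-out was survival, reported as % T/C (median survival of treated over control ×100). T/C ≥125% was taken as significant.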

Question: For `CC1(C)CCC2=C(O1)C(=O)c1ccccc1C2=O` [ALPHA-LAPACHONE], which EC50 [1] is on record?
Answer: 8.3 µg/mL

Question: And the EC50 [2]?
Answer: 12.9 µg/mL (≈ 53.2 µM)

Question: What about the EC50 [3] of the same compound?
Answer: 6.7 µg/mL (≈ 27.7 µM)

Question: And the EC50 (SW626)?
Answer: 3 µg/mL (≈ 12.4 µM)

Question: And the EC50 (M109 (Mus musculus))?
Answer: 9 µg/mL (≈ 37.1 µM)

Question: And the EC50 (Col2)?
Answer: 9.9 µg/mL (≈ 40.9 µM)

Question: What about the EC50 (KB) of the same compound?
Answer: 13 µg/mL (≈ 53.7 µM)

Question: What about the EC50 [4] of the same compound?
Answer: 5.3 µg/mL (≈ 21.9 µM)

Question: What about the EC50 (SK-N-SH) of the same compound?
Answer: 5.1 µg/mL (≈ 21.1 µM)

Question: What about the EC50 (LNCaP) of the same compound?
Answer: 7.1 µg/mL (≈ 29.3 µM)

Question: For `CC(C)(O)[C@H]1C[C@H]2C(=O)c3ccccc3[C@@H](O)[C@@H]2O1` (relative stereo), which Activity (KB-V [5]) is on record?
Answer: inactive

Question: And the Activity (KB-V [6])?
Answer: inactive

Question: What about the Activity (BC1) of the same compound?
Answer: inactive

Question: And the Activity (SW626)?
Answer: inactive

Question: What about the Activity (M109 (Mus musculus)) of the same compound?
Answer: inactive

Question: And the Activity (Col2)?
Answer: inactive

Question: And the Activity (KB)?
Answer: inactive

Question: What about the Activity (Lo1) of the same compound?
Answer: inactive

Question: And the Activity (SK-N-SH)?
Answer: inactive

Question: What about the Activity (LNCaP) of the same compound?
Answer: inactive

Question: For `C=C(C)C1CC2=C(O1)C(=O)c1ccccc1C2=O` (stereo not drawn) [DEHYDROISO-ALPHA-LAPACHONE], which EC50 [1] is on record?
Answer: 0.3 µg/mL

Question: And the EC50 [2]?
Answer: 0.5 µg/mL (≈ 2.08 µM)

Question: What about the EC50 [3] of the same compound?
Answer: 1 µg/mL (≈ 4.16 µM)

Question: What about the EC50 (SW626) of the same compound?
Answer: 0.3 µg/mL (≈ 1.25 µM)

Question: What about the EC50 (M109 (Mus musculus)) of the same compound?
Answer: 0.4 µg/mL (≈ 1.66 µM)

Question: What about the EC50 (Col2) of the same compound?
Answer: 0.2 µg/mL (≈ 0.832 µM)

Question: What about the EC50 (KB) of the same compound?
Answer: 0.2 µg/mL (≈ 0.832 µM)

Question: And the EC50 [4]?
Answer: 0.2 µg/mL (≈ 0.832 µM)

Question: And the EC50 (SK-N-SH)?
Answer: 0.2 µg/mL (≈ 0.832 µM)

Question: And the EC50 (LNCaP)?
Answer: 0.2 µg/mL (≈ 0.832 µM)

Question: With `CC(C)=CC[C@@H]1C(=O)c2ccccc2[C@@H](O)[C@@H]1O` as the compound, how does the Activity (KB-V [5]) read?
Answer: inactive

Question: What about the Activity (KB-V [6]) of the same compound?
Answer: inactive

Question: And the Activity (BC1)?
Answer: inactive

Question: And the Activity (SW626)?
Answer: inactive

Question: And the Activity (M109 (Mus musculus))?
Answer: inactive

Question: What about the Activity (Col2) of the same compound?
Answer: inactive

Question: What about the Activity (KB) of the same compound?
Answer: inactive

Question: And the Activity (Lo1)?
Answer: inactive

Question: And the Activity (SK-N-SH)?
Answer: inactive

Question: What about the Activity (LNCaP) of the same compound?
Answer: inactive

Question: Which EC50 [1] does the source give for `CC(O)c1cc2c(o1)C(=O)c1ccccc1C2=O` (stereo unspecified) here?
Answer: 1.2 µg/mL

Question: What about the EC50 [2] of the same compound?
Answer: 2 µg/mL (≈ 8.26 µM)

Question: And the EC50 [3]?
Answer: 3.2 µg/mL (≈ 13.2 µM)

Question: And the EC50 (SW626)?
Answer: 0.3 µg/mL (≈ 1.24 µM)

Question: And the EC50 (M109 (Mus musculus))?
Answer: 1.8 µg/mL (≈ 7.43 µM)

Question: What about the EC50 (Col2) of the same compound?
Answer: 1.8 µg/mL (≈ 7.43 µM)

Question: What about the EC50 (KB) of the same compound?
Answer: 0.5 µg/mL (≈ 2.06 µM)

Question: And the T/C (P388)?
Answer: 110%

Question: What about the EC50 [4] of the same compound?
Answer: 0.2 µg/mL (≈ 0.826 µM)

Question: What about the EC50 (SK-N-SH) of the same compound?
Answer: 4 µg/mL (≈ 16.5 µM)

Question: And the EC50 (LNCaP)?
Answer: 3.5 µg/mL (≈ 14.4 µM)

Question: With `CC(=O)c1cc2c(o1)C(=O)c1ccccc1C2=O` [NAPABUCASIN] as the compound, how does the EC50 [1] read?
Answer: 0.9 µg/mL

Question: What about the EC50 [2] of the same compound?
Answer: 0.9 µg/mL (≈ 3.75 µM)

Question: And the EC50 [3]?
Answer: 0.4 µg/mL (≈ 1.67 µM)

Question: What about the EC50 (SW626) of the same compound?
Answer: 0.2 µg/mL (≈ 0.833 µM)

Question: And the EC50 (M109 (Mus musculus))?
Answer: 0.9 µg/mL (≈ 3.75 µM)

Question: What about the EC50 (Col2) of the same compound?
Answer: 0.4 µg/mL (≈ 1.67 µM)

Question: And the EC50 (KB)?
Answer: 0.2 µg/mL (≈ 0.833 µM)

Question: And the EC50 [4]?
Answer: 0.3 µg/mL (≈ 1.25 µM)

Question: And the EC50 (SK-N-SH)?
Answer: 0.8 µg/mL (≈ 3.33 µM)

Question: What about the EC50 (LNCaP) of the same compound?
Answer: 0.2 µg/mL (≈ 0.833 µM)

Question: With `CC(C)=CC[C@H]1C(=O)c2ccccc2[C@@H](O)[C@@H]1O` as the compound, how does the Activity (KB-V [5]) read?
Answer: inactive

Question: And the Activity (KB-V [6])?
Answer: inactive

Question: And the Activity (BC1)?
Answer: inactive

Question: And the Activity (SW626)?
Answer: inactive

Question: What about the Activity (M109 (Mus musculus)) of the same compound?
Answer: inactive

Question: What about the Activity (Col2) of the same compound?
Answer: inactive

Question: And the Activity (KB)?
Answer: inactive

Question: And the Activity (Lo1)?
Answer: inactive

Question: And the Activity (SK-N-SH)?
Answer: inactive

Question: What about the Activity (LNCaP) of the same compound?
Answer: inactive

Question: With `CC(C)=CC[C@H]1C[C@H](O)c2ccccc2C1=O` as the compound, how does the Activity (KB-V [5]) read?
Answer: inactive

Question: What about the Activity (KB-V [6]) of the same compound?
Answer: inactive

Question: And the Activity (BC1)?
Answer: inactive

Question: What about the Activity (SW626) of the same compound?
Answer: inactive

Question: And the Activity (M109 (Mus musculus))?
Answer: inactive

Question: What about the Activity (Col2) of the same compound?
Answer: inactive

Question: What about the Activity (KB) of the same compound?
Answer: inactive

Question: And the Activity (Lo1)?
Answer: inactive

Question: What about the Activity (SK-N-SH) of the same compound?
Answer: inactive

Question: What about the Activity (LNCaP) of the same compound?
Answer: inactive

Question: What does the source list for `CC(C)=CC[C@@H]1C[C@H](O)c2ccccc2C1=O`?
Answer: Activity (KB-V [5]): inactive; Activity (KB-V [6]): inactive; Activity (BC1): inactive; Activity (SW626): inactive; Activity (M109 (Mus musculus)): inactive; Activity (Col2): inactive; Activity (KB): inactive; Activity (Lo1): inactive; Activity (SK-N-SH): inactive; Activity (LNCaP): inactive
